In ChEMBL document CHEMBL1153319, “Dancing of the second aromatic residue around the 6,8-diazabicyclo[3.2.2]nonane framework: influence on sigma receptor affinity and cytotoxicity” (J Med Chem, 2009):

Columns and labels:
[1] = system: 5637; assay: Cytotoxicity against human 5637 cells after 96 hrs by crystal violet staining; assay type: functional, cell-based; conditions: Homo sapiens, 5637, 96 h
Procedure, shortened: (§1)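 Human tumour lines from DSMZ given a 20 µM primary screen for 96 h at 37 °C. Those cutting growth >50% versus untreated controls were then tested at 5 serial dilutions (DMSO stocks) for 96 h. Remaining cell density read by crystal violet staining. IC50 from least-squares dose-response fit using concentrations giving T/C 10–90%.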

[2] = system: DAN-G; assay: Cytotoxicity against human DAN-G cells after 96 hrs by crystal violet staining; assay type: functional, cell-based; procedure, shortened: as §1
[3] = system: A-427; assay: Cytotoxicity against human A427 cells after 96 hrs by crystal violet staining; assay type: functional, cell-based; conditions: A-427, 96 h; procedure, shortened: as §1
[4] = Cytotoxicity against human LCLC-103H cells after 96 hrs by crystal violet staining; assay type: functional, cell-based; procedure, shortened: as §1
[5] = Displacement of [3H]1,3-ditolylguanine from sigma 2 receptor in rat liver membrane by solid scintillation analysis; assay type: cell membranes
[6] = Selectivity ratio of IC50 for sigma 2 receptor in rat liver membrane to IC50 for sigma 1 receptor in guinea pig brain membrane; assay type: cell membranes
[7] = system: MCF7; assay: Cytotoxicity against human MCF7 cells after 96 hrs by crystal violet staining; assay type: functional, cell-based; conditions: MCF7, 96 h; procedure, shortened: as §1
[8] = biological target: Sigma non-opioid intracellular receptor 1 (Cavia porcellus, UniProt Q60492); assay: Displacement of [3H](+)-pentazocine from sigma 1 receptor in guinea pig brain membrane by scintillation analysis; assay type: cell membranes
[9] = system: RT-4; assay: Cytotoxicity against human RT4 cells after 96 hrs by crystal violet staining; assay type: functional, cell-based; conditions: RT-4, 96 h; procedure, shortened: as §1
[10] = biological target: Sigma non-opioid intracellular receptor 1 (Homo sapiens, UniProt Q99720); assay: Binding affinity to sigma 1 receptor
Procedure, shortened: (§2)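 Guinea pig brain homogenate (about 75 µg protein) incubated with test compound, 2 nM [3H]-(+)-pentazocine (Kd 2.9 nM) in 50 mM Tris pH 7.4, 180 min at 37 °C. Nonspecific binding with 10 µM unlabeled (+)-pentazocine. Rapid filtration, water washes, solid scintillator counting. Ki by Cheng–Prusoff from six-concentration competition curves, triplicates, mean ± SEM of three experiments; single-point lines give inhibition at 1 µM.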

[11] = biological target: Sigma non-opioid intracellular receptor 1 (Cavia porcellus) (UniProt Q60492); assay: Displacement of [3H](+)-pentazocine from sigma 1 receptor in guinea pig brain membrane at 1 uM by scintillation analysis; assay type: cell membranes; procedure, shortened: as §2
[12] = species on record: Rattus norvegicus; assay: Displacement of [3H]1,3-ditolylguanine from sigma 2 receptor in rat liver membrane by solid scintillation analysis at 1 uM; assay type: cell membranes
[13] = Selectivity for sigma 2 receptor in rat liver membrane over sigma 1 receptor in guinea pig brain membrane; assay type: cell membranes

Sigma non-opioid intracellular receptor 1 (Homo sapiens, UniProt Q99720), sequence (Q99720 whole entry): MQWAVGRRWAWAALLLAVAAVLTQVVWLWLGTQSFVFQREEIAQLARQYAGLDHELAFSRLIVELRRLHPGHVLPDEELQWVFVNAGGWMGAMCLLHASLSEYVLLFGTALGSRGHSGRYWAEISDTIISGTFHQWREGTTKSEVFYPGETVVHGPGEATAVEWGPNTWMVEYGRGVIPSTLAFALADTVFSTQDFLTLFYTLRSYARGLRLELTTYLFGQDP
Sigma non-opioid intracellular receptor 1 (Cavia porcellus, UniProt Q60492), sequence (Q60492 whole entry): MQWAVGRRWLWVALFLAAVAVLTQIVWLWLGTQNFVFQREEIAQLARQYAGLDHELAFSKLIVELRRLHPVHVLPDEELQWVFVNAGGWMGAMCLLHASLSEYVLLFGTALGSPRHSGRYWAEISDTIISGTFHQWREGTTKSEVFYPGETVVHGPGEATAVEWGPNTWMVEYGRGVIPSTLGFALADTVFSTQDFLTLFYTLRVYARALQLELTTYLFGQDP
Sigma non-opioid intracellular receptor 1 (Cavia porcellus), sequence (Q60492 whole entry): as above

Ki [5] [µM]	Ratio IC50 [6]	Ki [8] [µM]	Ki [10] [µM]	Activity [11] [%]	Activity [12] [%]	fold change (FC) [13]	SMILES	IC50 [1] [µM]	IC50 [2] [µM]	IC50 [3] [µM]	IC50 [4] [µM]	IC50 [7] [µM]	IC50 [9] [µM]
6.46	70	0.091	–	–	–	–	C=CCN1C[C@H]2[C@H](OCc3ccccc3)CC[C@@H]1CN2Cc1ccc(OC)cc1	11.2	12.7	4.61	19.9	9.13	14.3
–	–	–	1.6	–	–	–	C=CCN1CC2C(=O)CCC1CN2Cc1ccc(OC)cc1 (stereo not drawn)	–	–	–	–	–	–
0.566	5	0.104	–	–	–	–	C=CCN1C[C@H]2/C(=C\c3ccccc3)CC[C@@H]1CN2Cc1ccc(OC)cc1	10.9	9.82	3.93	17.8	7.25	14.1
–	–	–	–	40	11	–	CCCN1CC2C(=O)C[C@@H](c3ccccc3)C1CN2Cc1ccc(OC)cc1 (stereo partly drawn)	> 20	> 20	> 20	> 20	> 20	> 20
–	–	–	–	37	44	–	C=CCN1C[C@H]2c3[nH]c4ccc(OC)cc4c3C[C@@H]1CN2Cc1ccc(OC)cc1	16.1	> 20	15.4	> 20	> 20	> 20
–	–	–	–	17	0	–	COc1ccc(CN2C[C@@H]3[C@H](c4ccccc4)CC(=O)[C@H]2CN3Cc2ccccc2)cc1	18.3	16.1	10.3	> 20	19.4	20.5
0.469	–	4.05	–	–	–	5	C=CCN1C[C@@H]2[C@H](Oc3ccccc3)CC[C@H]1CN2Cc1ccc(OC)cc1OC	11.7	12.5	7.09	> 20	9.11	15.3
0.4	–	–	–	20	–	5	C=CCN1C[C@@H]2[C@H](OCc3ccccc3)CC[C@H]1CN2Cc1ccc(OC)cc1OC	4.73	4.58	3.55	11.1	5.81	8.57
–	–	–	0.053	–	–	–	COc1ccc(CN2CC3CCC(=O)C2CN3Cc2ccccc2)cc1 (stereo not drawn)	–	–	–	–	–	–
–	–	–	2.24	–	–	–	C=CCN1CC2[C@@H](O)CCC1CN2Cc1ccc(OC)cc1 (stereo partly drawn)	–	–	–	–	–	–
0.479	–	2.12	–	–	–	5	C=CCN1C[C@@H]2[C@H](Oc3ccccc3)CC[C@H]1CN2Cc1ccc(OC)cc1	14	15.8	5.95	> 20	12.7	19.1

SMILES	Ki [5] [µM]	Ratio IC50 [6]	Ki [8] [µM]	Ki [10] [µM]	Activity [11] [%]	Activity [12] [%]	fold change (FC) [13]	IC50 [1] [µM]	IC50 [2] [µM]	IC50 [3] [µM]	IC50 [4] [µM]	IC50 [7] [µM]	IC50 [9] [µM]
COc1ccc(CN2CCN(Cc3ccccc3)[C@@H](CO)C2)cc1	–	–	–	0.012	–	–	–	–	–	–	–	–	–
